Here are results for 8 compounds from ChEMBL document CHEMBL1817567, “Design of benzimidazole- and benzoxazole-2-thione derivatives as inhibitors of bacterial hyaluronan lyase” (Eur J Med Chem, 2011).

The structures appear in SMILES notation. pIC50: −log10 of the molar value. Converted amounts (≈) assume the structure as drawn. The source made the active and inactive calls. No cut-off for these calls is given here.

For orientation: inhibition means the share of the control response that was lost under treatment. By pIC50 is commonly meant the negative decadic logarithm of the IC50, by convention in mol/L. Low readings indicate a high IC50, high ones a low IC50. As a reminder, the solubility is how much of the substance goes into solution per volume. Read a low solubility as a poorly soluble substance.

For series [1], the target named is T1, Hyaluronidase (Bos taurus) (UniProt Q8SQG8+Q5E985). As to the kind of experiment: Inhibition of bovine testes hyaluronidase at 49 uM after 30 mins at pH 5 by turbidimetric analysis. The series is classed as protein assay.
The target of series [2] is T1, Hyaluronidase (Bos taurus). Briefly: Inhibition of bovine testes hyaluronidase at 380 uM after 30 mins at pH 5 by turbidimetric analysis. The series is classed as protein assay.
Series [3] has as its target T1, Hyaluronidase (Bos taurus). Briefly: Inhibition of bovine testes hyaluronidase at 130 uM after 30 mins at pH 5 by turbidimetric analysis. In kind it is protein assay.
The target of series [4] is T1, Hyaluronidase (Bos taurus). Briefly: Inhibition of bovine testes hyaluronidase at 180 uM after 30 mins at pH 5 by turbidimetric analysis. In kind it is protein assay.
Series [5] concerns the target T1, Hyaluronidase (Bos taurus). As to the kind of experiment: Inhibition of bovine testes hyaluronidase at 3800 uM after 30 mins at pH 5 by turbidimetric analysis. The series is classed as protein assay.
For series [6], the target named is T1, Hyaluronidase (Bos taurus). As to the kind of experiment: Inhibition of bovine testes hyaluronidase at 80 uM after 30 mins at pH 5 by turbidimetric analysis. In kind it is protein assay.
Series [7] concerns the target T1, Hyaluronidase (Bos taurus). Briefly: Inhibition of bovine testes hyaluronidase at 400 uM after 30 mins at pH 5 by turbidimetric analysis. In kind it is protein assay.
For series [8], the target named is T1, Hyaluronidase (Bos taurus). As to the kind of experiment: Inhibition of bovine testes hyaluronidase at 460 uM after 30 mins at pH 5 by turbidimetric analysis. The series is classed as protein assay.
Series [9] has as its target T1, Hyaluronidase (Bos taurus). As to the kind of experiment: Inhibition of bovine testes hyaluronidase at 190 uM after 30 mins at pH 5 by turbidimetric analysis. In kind it is protein assay.
Series [10] is described as follows: Inhibition of Streptococcus agalactiae 4755 hyaluronidase at pH 7.4 after 3 hrs by turbidimetric analysis. In short, it runs like this:
(§1)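 Same turbidimetric hyaluronan-lyase assay at pH 7.4 (citrate–phosphate/NaCl): SagHyal4755 2.9 ng, hyaluronan (2 mg/ml stock), BSA, 3.8% DMSO final, 3 h at 37 °C. CTAB (2.5%, in 0.5 M NaOH) precipitation, 20 min at 25 °C, A600. Activity scaled between no-inhibitor and no-enzyme samples.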

For series [11], the target named is T1, Hyaluronidase (Bos taurus). Briefly: Inhibition of bovine testes hyaluronidase at 2000 uM after 30 mins at pH 5 by turbidimetric analysis. In kind it is protein assay.
The subject of series [12] is Streptococcus agalactiae. Briefly: Inhibition of Streptococcus agalactiae 4755 hyaluronidase at 2000 uM after 30 mins at pH 5.0 by turbidimetric analysis. In short, it runs like this: (§2)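 SagHyal4755 (2.9 ng) with BSA and hyaluronan (2 mg/ml stock) in citrate–phosphate/NaCl buffer pH 5.0, 3.8% DMSO final, 30 min at 37 °C. Stopped by alkaline 2.5% CTAB, then 20 min at 25 °C. Residual-substrate turbidity read at 600 nm; no-inhibitor sample = 100%, no-enzyme sample = 0% activity. Enzyme-free compound controls were run.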

The target in series [13] is T1, Hyaluronidase (Bos taurus). Briefly: Inhibition of bovine testes hyaluronidase at 170 uM after 30 mins at pH 5 by turbidimetric analysis. In kind it is protein assay.
In series [14] the target is T1, Hyaluronidase (Bos taurus). As to the kind of experiment: Inhibition of bovine testes hyaluronidase at 150 uM after 30 mins at pH 5 by turbidimetric analysis. In kind it is protein assay.
In series [15] the target is T1, Hyaluronidase (Bos taurus). Briefly: Inhibition of bovine testes hyaluronidase at 4200 uM after 30 mins at pH 5 by turbidimetric analysis. In kind it is protein assay.
The target of series [16] is T1, Hyaluronidase (Bos taurus). Briefly: Inhibition of bovine testes hyaluronidase at 200 uM after 30 mins at pH 5 by turbidimetric analysis. The series is classed as protein assay.
Series [17] can be described thus: Aqueous solubility of the compound in water. The series is classed as physicochemical. In outline:
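Turbidity at 600 nm of test compound in DMSO added to citrate–phosphate buffer (pH 5 and pH 7.4), water and BSA (0.2 mg/ml stock), at various concentrations, read against a water reference. Enzyme testing used only concentrations showing no turbidity.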

In series [18] the target is T1, Hyaluronidase (Bos taurus). As to the kind of experiment: Inhibition of bovine testes hyaluronidase at 63 uM after 30 mins at pH 5 by turbidimetric analysis. In kind it is protein assay.
The target in series [19] is T1, Hyaluronidase (Bos taurus). Briefly: Inhibition of bovine testes hyaluronidase at 100 uM after 30 mins at pH 5 by turbidimetric analysis. In kind it is protein assay.
Series [20] concerns Streptococcus agalactiae. As to the kind of experiment: Inhibition of Streptococcus agalactiae 4755 hyaluronidase at 3800 uM after 30 mins at pH 5.0 by turbidimetric analysis. In outline: as §2
For series [21], the system named is Streptococcus agalactiae. As to the kind of experiment: Inhibition of Streptococcus agalactiae 4755 hyaluronidase at 80 uM after 30 mins at pH 5.0 by turbidimetric analysis. In outline: as §2
Series [22] relates to Streptococcus agalactiae. As to the kind of experiment: Inhibition of Streptococcus agalactiae 4755 hyaluronidase at 200 uM after 3 hrs at pH 7.4 by turbidimetric analysis. In outline:
as §1

Series [23] has as its system Streptococcus agalactiae. As to the kind of experiment: Inhibition of Streptococcus agalactiae 4755 hyaluronidase at 130 uM after 30 mins at pH 5.0 by turbidimetric analysis. In outline: as §2
The test system of series [24] is Streptococcus agalactiae. As to the kind of experiment: Inhibition of Streptococcus agalactiae 4755 hyaluronidase at 170 uM after 30 mins at pH 5.0 by turbidimetric analysis. In outline:
as §2

Series [25] has as its system Streptococcus agalactiae. Briefly: Inhibition of Streptococcus agalactiae 4755 hyaluronidase at 190 uM after 30 mins at pH 5.0 by turbidimetric analysis. In outline:
as §2

The test system of series [26] is Streptococcus agalactiae. Briefly: Inhibition of Streptococcus agalactiae 4755 hyaluronidase at 180 uM after 30 mins at pH 5.0 by turbidimetric analysis. In short, it runs like this:
as §2

For series [27], the system named is Streptococcus agalactiae. As to the kind of experiment: Inhibition of Streptococcus agalactiae 4755 hyaluronidase at 63 uM after 30 mins at pH 5.0 by turbidimetric analysis. In outline: as §2

T1 sequence (Q5E985 whole entry, looked up): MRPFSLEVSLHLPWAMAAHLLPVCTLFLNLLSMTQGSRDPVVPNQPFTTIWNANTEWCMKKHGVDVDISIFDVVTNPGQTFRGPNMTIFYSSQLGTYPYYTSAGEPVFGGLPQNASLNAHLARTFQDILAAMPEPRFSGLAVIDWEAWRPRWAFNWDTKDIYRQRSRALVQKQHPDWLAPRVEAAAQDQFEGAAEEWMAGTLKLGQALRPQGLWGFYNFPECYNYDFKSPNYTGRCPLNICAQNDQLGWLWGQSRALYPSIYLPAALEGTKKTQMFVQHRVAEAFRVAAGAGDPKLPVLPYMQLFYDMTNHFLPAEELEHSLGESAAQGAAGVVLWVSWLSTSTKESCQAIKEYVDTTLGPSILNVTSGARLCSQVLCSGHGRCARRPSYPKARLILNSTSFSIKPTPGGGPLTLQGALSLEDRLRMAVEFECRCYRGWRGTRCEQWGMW
T1 sequence (Q8SQG8 whole entry, looked up): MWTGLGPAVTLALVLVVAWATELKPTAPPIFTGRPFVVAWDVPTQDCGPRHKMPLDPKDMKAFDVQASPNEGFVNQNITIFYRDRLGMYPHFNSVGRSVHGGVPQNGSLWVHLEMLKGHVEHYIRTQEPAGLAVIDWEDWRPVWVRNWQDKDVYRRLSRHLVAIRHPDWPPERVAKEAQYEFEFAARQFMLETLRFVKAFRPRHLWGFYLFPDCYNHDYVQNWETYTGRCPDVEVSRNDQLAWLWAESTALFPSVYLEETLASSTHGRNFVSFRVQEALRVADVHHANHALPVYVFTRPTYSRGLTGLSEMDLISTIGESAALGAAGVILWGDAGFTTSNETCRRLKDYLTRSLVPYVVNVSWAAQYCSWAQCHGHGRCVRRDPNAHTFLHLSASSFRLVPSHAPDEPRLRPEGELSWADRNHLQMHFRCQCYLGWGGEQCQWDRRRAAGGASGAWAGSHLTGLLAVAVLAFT

Regarding `CC(=O)n1c(=O)oc2ccccc21`, the inhibition result in series [1], in [2], in series [3], in series [4], in [5] and in series [6] was “inactive” in each case. For the same compound, the inhibition result (in [7]; in series [8]; in [9]; in series [11]; in the series with Streptococcus agalactiae [12]; in [13]) was “inactive” in each case. In addition, the inhibition result in series [14], in [15], in [16], in [18] and in [19] was “inactive” each time. The negative logarithm of the IC50 (pIC50) in series [10] is 2.83. Further, in series [17], the concentration in solution (solubility) came to 2000 µM (≈ 354 µg/mL).

As to `Sc1nc2ccccc2o1`, the inhibition entry in series [1], in series [2], in [3], in series [4], in series [5] and in [6] was “inactive” each time. Further, the inhibition result in series [7], in series [8], in series [9], in series [11], in series [13] and in series [14] was “inactive” each time. Also, the inhibition result in [15], in series [16], in [18] and in series [19] was “inactive” in each case. The pIC50 in series [10] was 2.59. The compound further came in with an inhibition in the series on Streptococcus agalactiae [20] of 42%. In series [17], this compound showed a solubility of 3800 µM (≈ 575 µg/mL).

As to `O=C(/C=C/c1ccccc1)n1c(=S)oc2ccccc21`, the inhibition entry in series [1], in [2], in series [3], in [4], in series [5] and in series [6] was “inactive” throughout. The inhibition result in series [7], in series [8], in series [9], in series [11], in series [13] and in [14] was “inactive” throughout. Also, the inhibition result in series [15], in series [16], in series [18] and in [19] was “inactive” each time. Moreover, the inhibition was 9% with Streptococcus agalactiae [21] and 36% with Streptococcus agalactiae [22]. The same compound gave a solubility in [17] of 80 µM (≈ 22.5 µg/mL).

With `CCCCCC(=O)n1c(=S)oc2ccccc21`, the inhibition result in series [1], in series [2], in series [3], in [4], in series [5] and in series [6] was “inactive” in each case. The inhibition entry in series [7], in series [8], in series [9], in series [11], in series [13] and in series [14] was “inactive” throughout. Besides, the inhibition entry in series [15], in series [16], in series [18] and in [19] was “inactive” in each case. The compound further had a pIC50 in series [10] of 4.54. Further, the inhibition in the series on Streptococcus agalactiae [23] came to 51%. This compound registered a solubility in [17] of 130 µM (≈ 32.4 µg/mL).

`CCCCCC(=O)n1c(=S)[nH]c2ccccc21`: the inhibition entry in [1], in series [2], in [3], in series [4], in series [5] and in [6] was “inactive” in each case. In addition, the inhibition entry in series [7], in series [8], in series [9], in [11], in series [13] and in [14] was “inactive” each time. The inhibition entry in series [15], in [16], in series [18] and in [19] was “inactive” throughout. Besides, in series [10], the pIC50 is 4.80. In series [17], this compound came in with a solubility of 170 µM (≈ 42.2 µg/mL). In the series on Streptococcus agalactiae [24], the inhibition amounted to 14%.

`CCCC(=O)n1c(=S)[nH]c2ccccc21`: the inhibition entry in [1], in series [2], in series [3], in [4], in series [5] and in series [6] was “inactive” in each case. Moreover, the inhibition entry in series [7], in series [8], in [9], in series [11], in series [13] and in series [14] was “inactive” in each case. The inhibition result in [15], in series [16], in series [18] and in series [19] was “inactive” throughout. Besides, in series [10], the pIC50 was 4.70. The same compound displayed an inhibition with Streptococcus agalactiae [25] of 7%. Also, the concentration in solution in series [17] (solubility) came to 190 µM (≈ 41.9 µg/mL).

On to `CCC(=O)n1c(=S)[nH]c2ccccc21`, for which the inhibition entry in [1], in [2], in series [3], in [4], in [5] and in [6] was “inactive” throughout. Besides, the inhibition result in [7], in series [8], in [9], in series [11], in series [13] and in [14] was “inactive” each time. Besides, the inhibition entry in [15], in [16], in series [18] and in series [19] was “inactive” throughout. Besides, in [10], the pIC50 was 4.59. Besides, the inhibition in the series with Streptococcus agalactiae [26] turned out to be 4%. The solubility in series [17] is 180 µM (≈ 37.1 µg/mL).

With `CCCCCCCCCCCCCCCC(=O)n1c(=S)oc2ccccc21`, the inhibition result in series [1], in series [2], in series [3], in series [4], in series [5] and in [6] was “inactive” throughout. Besides, the inhibition result in [7], in [8], in series [9], in series [11], in series [13] and in [14] was “inactive” each time. Moreover, the inhibition result in series [15], in series [16], in series [18] and in series [19] was “inactive” each time. The compound further had an inhibition with Streptococcus agalactiae [27] of 23%. In addition, in series [10], the pIC50 is 4.77. The amount in solution in [17] (solubility) came to 63 µM (≈ 24.5 µg/mL).
